Assays:
Rattus norvegicus [1] = experiment: Biodistribution in thyroid of immature female rat after 1 hr administration of 3 micro Ci (111 kBq) in the absence of 60 microg estradiol; format: ADME, organism-based, Thyroid gland; details: in vivo
Procedure, shortened: (§1)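 Immature female Long Evans rats (21–24 days, 45–70 g), three to five per group, given 125I-labeled steroid (3 μCi, 111 kBq) by lateral tail vein without anesthesia. Vehicle: ethanol diluted in saline with 1% Tween-80, final ethanol 9%, 0.22 μm filtered. +E2 groups received 60 μg unlabeled estradiol co-injected. Killed under ether at set times; tissues KCl-washed, blotted, weighed, gamma counted; %ID/g, mean with SE.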

Rattus norvegicus [2] = experiment: Biodistribution in liver of immature female rat after 1 hr administration of 3 micro Ci (111 kBq) in the absence of 60 microg estradiol; format: ADME, organism-based; details: in vivo
Procedure, shortened: (§2)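 Immature female Long Evans rats (21–24 days, 45–70 g), unanesthetized in retention cages, given 3 µCi (111 kBq) 125I-labeled steroid i.v. via lateral tail vein. Vehicle was ethanol diluted in saline containing 1% Tween-80, giving 9% ethanol final. The blocking group received 60 µg unlabeled estradiol co-injected. Rats were killed under ether by axillary bleeding, and tissues were KCl-washed and gamma-counted. Data are %ID/g, mean ± SE, n=3–5.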

Rattus norvegicus [3] = experiment: Biodistribution in fat of immature female rat after 1 hr administration of 3 micro Ci (111 kBq) in the absence of 60 microg estradiol; format: ADME, organism-based, Adipose tissue; details: in vivo; procedure, shortened: as §2
Rattus norvegicus [4] = experiment: Biodistribution in lungs of immature female rat after 1 hr administration of 3 micro Ci (111 kBq) in the presence of (+E2); format: ADME, organism-based, Lung; details: in vivo; procedure, shortened: as §2
Rattus norvegicus [5] = experiment: Biodistribution in thyroid of immature female rat after 12 hour administration of 3 micro Ci (111 kBq) in the absence of 60 microg estradiol; format: ADME, organism-based, Thyroid gland; details: in vivo; procedure, shortened: as §1
Rattus norvegicus [6] = experiment: Biodistribution in uterus / blood of immature female rat after 3 hour administration of 3 micro Ci (111 kBq) in the absence of 60 microg estradiol; format: ADME, organism-based; details: in vivo
Procedure, shortened: (§3)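 Same in vivo procedure: immature female Long Evans rats (21–24 days), three to five per group, 3 μCi (111 kBq) tracer i.v. via tail vein in 9% ethanol/saline/1% Tween-80, ± 60 μg estradiol co-injected at 1 h. Uterus %ID/g (gamma counting) divided by blood, or by nontarget organ (muscle, spleen, lungs), %ID/g to give ratios.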

Rattus norvegicus [7] = experiment: Biodistribution in kidney of immature female rat after 1 hr administration of 3 micro Ci (111 kBq) in the absence of 60 microg estradiol; format: ADME, organism-based; details: in vivo; procedure, shortened: as §2
[8] = molecular target: Estrogen receptor (Mus musculus) (UniProt O08537+P19785); experiment: Relative binding affinity (RBA) against murine cytoplasmic estrogen receptor incubated at 0-4 degree Celsius for 18 hours; format: protein assay
Chain of Estrogen receptor (Mus musculus) (O08537 whole entry, looked up): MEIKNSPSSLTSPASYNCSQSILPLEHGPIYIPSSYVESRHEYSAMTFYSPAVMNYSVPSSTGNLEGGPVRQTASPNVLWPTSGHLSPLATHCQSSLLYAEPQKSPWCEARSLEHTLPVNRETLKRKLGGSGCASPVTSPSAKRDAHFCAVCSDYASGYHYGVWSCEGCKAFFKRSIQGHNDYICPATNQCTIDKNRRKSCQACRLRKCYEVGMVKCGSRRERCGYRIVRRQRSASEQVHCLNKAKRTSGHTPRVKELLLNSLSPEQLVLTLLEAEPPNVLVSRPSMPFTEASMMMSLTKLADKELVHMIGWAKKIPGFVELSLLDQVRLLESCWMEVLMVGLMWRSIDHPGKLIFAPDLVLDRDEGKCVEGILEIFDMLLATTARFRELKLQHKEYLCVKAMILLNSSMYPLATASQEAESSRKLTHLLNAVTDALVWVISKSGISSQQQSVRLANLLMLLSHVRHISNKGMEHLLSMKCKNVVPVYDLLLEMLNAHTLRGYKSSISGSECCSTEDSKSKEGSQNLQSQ
Chain of Estrogen receptor (Mus musculus) (P19785 whole entry, looked up): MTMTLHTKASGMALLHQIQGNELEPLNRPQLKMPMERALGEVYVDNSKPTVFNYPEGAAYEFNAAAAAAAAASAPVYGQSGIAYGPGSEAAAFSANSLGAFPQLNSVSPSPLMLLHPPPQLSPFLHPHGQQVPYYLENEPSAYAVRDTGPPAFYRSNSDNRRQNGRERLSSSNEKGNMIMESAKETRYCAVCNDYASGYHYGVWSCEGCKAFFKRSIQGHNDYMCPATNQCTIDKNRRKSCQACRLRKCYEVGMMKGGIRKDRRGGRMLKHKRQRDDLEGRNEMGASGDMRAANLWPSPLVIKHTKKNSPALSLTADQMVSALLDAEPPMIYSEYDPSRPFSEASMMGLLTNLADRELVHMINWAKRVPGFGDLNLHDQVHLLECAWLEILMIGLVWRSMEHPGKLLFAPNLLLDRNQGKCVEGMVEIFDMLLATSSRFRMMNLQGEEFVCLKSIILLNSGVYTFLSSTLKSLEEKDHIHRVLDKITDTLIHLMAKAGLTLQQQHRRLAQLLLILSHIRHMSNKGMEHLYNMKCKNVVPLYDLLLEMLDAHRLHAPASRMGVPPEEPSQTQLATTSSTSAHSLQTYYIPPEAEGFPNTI
Procedure, shortened: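 Competitive binding on murine uterine cytoplasmic extract with 20 nM [3H]estradiol and competitor steroids at 2 nM–20 μM, incubated 18 h at 0–4 °C. RBA = 100 × ratio of […] concentration giving 50% competition for specific binding. Mean of three experiments with SD.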

Rattus norvegicus [9] = experiment: Biodistribution in uterus / spleen, muscle, lungs of immature female rat after 5 hour administration of 3 micro Ci (111 kBq) in the absence of 60 microg estradiol; format: ADME, organism-based; details: in vivo
Procedure, shortened: (§4)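 Immature female Long Evans rats (21–24 days, 45–70 g), 3–5 per group, unanesthetized in retention cages, given 3 μCi (111 kBq) 125I-labeled steroid by lateral tail vein. Vehicle: ethanol diluted with saline containing 1% Tween-80, final ethanol 9%. +E2 group co-injected 60 μg unlabeled estradiol (1 h only). Killed under ether; tissues KCl-washed, weighed, gamma-counted. Output: %ID/g (mean, SE) and uterus to blood or nontarget (muscle, spleen, lungs) ratios.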

Rattus norvegicus [10] = experiment: Biodistribution in uterus / spleen, muscle, lungs of immature female rat after 1 hr administration of 3 micro Ci (111 kBq) in the absence of 60 microg estradiol; format: ADME, organism-based; details: in vivo; procedure, shortened: as §3
Rattus norvegicus [11] = experiment: Biodistribution in uterus / blood of immature female rat after 12 hour administration of 3 micro Ci (111 kBq) in the absence of 60 microg estradiol; format: ADME, organism-based; details: in vivo; procedure, shortened: as §3
Rattus norvegicus [12] = experiment: Biodistribution in uterus / spleen, muscle, lungs of immature female rat after 12 hour administration of 3 micro Ci (111 kBq) in the absence of 60 microg estradiol; format: ADME, organism-based; details: in vivo; procedure, shortened: as §4
Rattus norvegicus [13] = experiment: Biodistribution in fat of immature female rat after 3 hour administration of 3 micro Ci (111 kBq) in the absence of 60 microg estradiol; format: ADME, organism-based, Adipose tissue; details: in vivo; procedure, shortened: as §2
Rattus norvegicus [14] = experiment: Biodistribution in muscle of immature female rat after 1 hr administration of 3 micro Ci (111 kBq) in the absence of 60 microg estradiol; format: ADME, organism-based, Muscle tissue; details: in vivo; procedure, shortened: as §1
Rattus norvegicus [15] = experiment: Biodistribution in fat of immature female rat after 12 hour administration of 3 micro Ci (111 kBq) in the absence of 60 microg estradiol; format: ADME, organism-based, Adipose tissue; details: in vivo; procedure, shortened: as §2
Rattus norvegicus [16] = experiment: Biodistribution in uterus of immature female rat after 12 hour administration of 3 micro Ci (111 kBq) in the absence of 60 microg estradiol; format: ADME, organism-based; details: in vivo; procedure, shortened: as §4
Rattus norvegicus [17] = experiment: Biodistribution in lungs of immature female rat after 5 hour administration of 3 micro Ci (111 kBq) in the absence of 60 microg estradiol; format: ADME, organism-based, Lung; details: in vivo; procedure, shortened: as §1
Rattus norvegicus [18] = experiment: Biodistribution in muscle of immature female rat after 5 hour administration of 3 micro Ci (111 kBq) in the absence of 60 microg estradiol; format: ADME, organism-based, Muscle tissue; details: in vivo; procedure, shortened: as §1
Rattus norvegicus [19] = experiment: Biodistribution in spleen of immature female rat after 3 hour administration of 3 micro Ci (111 kBq) in the absence of 60 microg estradiol; format: ADME, organism-based; details: in vivo; procedure, shortened: as §1
Rattus norvegicus [20] = experiment: Biodistribution in liver of immature female rat after 5 hour administration of 3 micro Ci (111 kBq) in the absence of 60 microg estradiol; format: ADME, organism-based; details: in vivo; procedure, shortened: as §2
Rattus norvegicus [21] = experiment: Biodistribution in kidney of immature female rat after 1 hr administration of 3 micro Ci (111 kBq) in the presence of (+E2); format: ADME, organism-based; details: in vivo; procedure, shortened: as §2
Rattus norvegicus [22] = experiment: Biodistribution in lungs of immature female rat after 1 hr administration of 3 micro Ci (111 kBq) in the absence of 60 microg estradiol; format: ADME, organism-based, Lung; details: in vivo; procedure, shortened: as §2
Rattus norvegicus [23] = experiment: Biodistribution in lungs of immature female rat after 12 hour administration of 3 micro Ci (111 kBq) in the absence of 60 microg estradiol; format: ADME, organism-based, Lung; details: in vivo; procedure, shortened: as §1
Rattus norvegicus [24] = experiment: Biodistribution in fat of immature female rat after 1 hr administration of 3 micro Ci (111 kBq) in the presence of (+E2); format: ADME, organism-based, Adipose tissue; details: in vivo; procedure, shortened: as §2
Rattus norvegicus [25] = experiment: Biodistribution in blood of immature female rat after 3 hour administration of 3 micro Ci (111 kBq) in the absence of 60 microg estradiol; format: ADME, organism-based; details: in vivo; procedure, shortened: as §2
Rattus norvegicus [26] = experiment: Biodistribution in muscle of immature female rat after 1 hr administration of 3 micro Ci (111 kBq) in the presence of (+E2); format: ADME, organism-based, Muscle tissue; details: in vivo; procedure, shortened: as §1
Rattus norvegicus [27] = experiment: Biodistribution in muscle of immature female rat after 12 hour administration of 3 micro Ci (111 kBq) in the absence of 60 microg estradiol; format: ADME, organism-based, Muscle tissue; details: in vivo; procedure, shortened: as §1
Rattus norvegicus [28] = experiment: Biodistribution in liver of immature female rat after 3 hour administration of 3 micro Ci (111 kBq) in the absence of 60 microg estradiol; format: ADME, organism-based; details: in vivo; procedure, shortened: as §2
Rattus norvegicus [29] = experiment: Biodistribution in kidney of immature female rat after 3 hour administration of 3 micro Ci (111 kBq) in the absence of 60 microg estradiol; format: ADME, organism-based; details: in vivo; procedure, shortened: as §2
Rattus norvegicus [30] = experiment: Biodistribution in blood of immature female rat after 1 hr administration of 3 micro Ci (111 kBq) in the absence of 60 microg estradiol; format: ADME, organism-based; details: in vivo; procedure, shortened: as §2

## C[C@]12CC[C@@H]3c4cc(F)c(O)cc4CC[C@H]3[C@@H]1CC[C@@]2(O)/C=C\I
Rattus norvegicus [1]
  ID/g: 39%
Rattus norvegicus [2]
  ID/g: 2.25%
Rattus norvegicus [3]
  ID/g: 2.19%
Rattus norvegicus [4]
  ID/g: 0.75%
Rattus norvegicus [5]
  ID/g: 365%
Rattus norvegicus [6]
  uterus to blood %ID/g ratio (unitless): 12.98%
Rattus norvegicus [7]
  ID/g: 0.88%
[8]
  RBA: 53.7
Rattus norvegicus [9]
  uterus to nontarget tissue ratio: 18.05%
Rattus norvegicus [10]
  uterus-to-nontarget tissue uptake ratio: 7.32%
Rattus norvegicus [11]
  Uterus-to-blood radioactivity ratio (dimensionless): 15.69%
Rattus norvegicus [12]
  uterus to nontarget tissue ratio: 20.54%
Rattus norvegicus [13]
  ID/g: 2.21%
Rattus norvegicus [14]
  ID/g: 0.57%
Rattus norvegicus [15]
  ID/g: 0.19%
Rattus norvegicus [16]
  ID/g: 2.51%
Rattus norvegicus [17]
  ID/g: 0.24%
Rattus norvegicus [18]
  ID/g: 0.14%
Rattus norvegicus [19]
  ID/g: 0.29%
Rattus norvegicus [20]
  ID/g: 1.16%
Rattus norvegicus [21]
  ID/g: 0.65%
Rattus norvegicus [22]
  ID/g: 0.81%
Rattus norvegicus [23]
  ID/g: 0.12%
Rattus norvegicus [24]
  ID/g: 2.88%
Rattus norvegicus [25]
  ID/g: 0.42%
Rattus norvegicus [26]
  ID/g: 2.16%
Rattus norvegicus [27]
  ID/g: 0.05%
Rattus norvegicus [28]
  ID/g: 1.76%
Rattus norvegicus [29]
  ID/g: 0.53%
Rattus norvegicus [30]
  ID/g: 0.61%

## C[C@@H]1Cc2cc(O)c(F)cc2[C@H]2CC[C@@]3(C)[C@@H](CC[C@@]3(O)/C=C\I)[C@H]12
Rattus norvegicus [1]
  ID/g: 205%
Rattus norvegicus [2]
  ID/g: 2.19%
Rattus norvegicus [3]
  ID/g: 2.02%
Rattus norvegicus [4]
  ID/g: 0.42%
Rattus norvegicus [5]
  ID/g: 745%
Rattus norvegicus [6]
  uterus to blood %ID/g ratio (unitless): 14.81%
Rattus norvegicus [7]
  ID/g: 1.11%
[8]
  RBA: 28.6
Rattus norvegicus [9]
  uterus to nontarget tissue ratio: 8.94%
Rattus norvegicus [10]
  uterus-to-nontarget tissue uptake ratio: 5.13%
Rattus norvegicus [11]
  Uterus-to-blood radioactivity ratio (dimensionless): 18.13%
Rattus norvegicus [12]
  uterus to nontarget tissue ratio: 15.99%
Rattus norvegicus [13]
  ID/g: 1.54%
Rattus norvegicus [14]
  ID/g: 0.53%
Rattus norvegicus [15]
  ID/g: 0.84%
Rattus norvegicus [16]
  ID/g: 3.84%
Rattus norvegicus [17]
  ID/g: 0.37%
Rattus norvegicus [18]
  ID/g: 0.29%
Rattus norvegicus [19]
  ID/g: 0.74%
Rattus norvegicus [20]
  ID/g: 2.51%
Rattus norvegicus [21]
  ID/g: 0.62%
Rattus norvegicus [22]
  ID/g: 0.56%
Rattus norvegicus [23]
  ID/g: 0.25%
Rattus norvegicus [24]
  ID/g: 1.58%
Rattus norvegicus [25]
  ID/g: 0.32%
Rattus norvegicus [26]
  ID/g: 0.29%
Rattus norvegicus [27]
  ID/g: 0.19%
Rattus norvegicus [28]
  ID/g: 1.81%
Rattus norvegicus [29]
  ID/g: 0.69%
Rattus norvegicus [30]
  ID/g: 0.45%

From ChEMBL document CHEMBL1126849, “Synthesis of A-ring fluorinated derivatives of (17 alpha,20E/Z)-[125I]iodovinylestradiols: effect on receptor binding and receptor-mediated target tissue uptake” (J Med Chem, 1993)
